The values below come from PubChem BioAssay AID2295 (NMMLSC, 2010).

Calls of active or inactive are those of the source.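 How the source made its calls: active means EC50 of 30 microM or lower, as activator or inhibitor; inactive means the rest.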

Chain of Regulator of G-protein signaling 4 (Homo sapiens) (P49798 whole entry, looked up): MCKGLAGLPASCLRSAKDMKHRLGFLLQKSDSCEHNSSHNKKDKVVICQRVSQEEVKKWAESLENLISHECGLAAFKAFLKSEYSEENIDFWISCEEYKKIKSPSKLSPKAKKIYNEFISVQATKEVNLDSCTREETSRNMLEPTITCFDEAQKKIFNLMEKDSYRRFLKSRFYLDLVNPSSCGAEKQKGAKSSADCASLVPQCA

The first test has as its target Regulator of G-protein signaling 4 (Homo sapiens) (UniProt P49798). The experiment in a line: small molecules altering RGS4 interaction with Galphao – biochemical, multiplexed bead flow cytometry, SAR compounds, SAR follow-up (AID 2295). The settings on record: bead-based flow cytometry, RGS4-AF488 Galphao binding. The method, boiled down: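 Material: streptavidin bead-bound biotinylated RGS4, multiplexed bead sets; Detection: flow cytometry, median green (AlexaFluor488) fluorescence per bead set; Read-out basis: % response, EC50 and Ki (Kd 40 nM); Incubation: 30-90 min incubation at room temperature; Compound: 9 points, threefold dilution steps; Probe or stimulus: AlexaFluor488-labeled Galphao-GDP-AlF4 probe, 7 nM final.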
For orientation: EC50 means the concentration at which the effect is half-maximal. On to `Cc1cccc(N2CCN(C(=O)Cn3sc4nc(C)cc(C)c4c3=O)CC2C)c1` (stereo not drawn), for which the EC50 was > 30000 nM (inactive). Same read-out and setting: in the case of `CC(=O)OCCCNc1cc(Sc2nc3ccccc3s2)c2nonc2c1[N+](=O)[O-]` it was > 30000 nM (inactive); in that of `NS(=O)(=O)c1ccc(N/N=C/c2ccc(O)c(O)c2O)c([N+](=O)[O-])c1`, 1200 nM.

On to `Cc1[nH]n(-c2ccccc2)c(=S)c1C=NCCCN=Cc1c(C)[nH]n(-c2ccccc2)c1=S`, for which the EC50 was > 30000 nM (inactive). As to `CC(NC(=O)c1sc2cc([N+](=O)[O-])ccc2c1Cl)C(C)(C)C` (stereo not drawn), the EC50 was > 30000 nM (inactive).

The test is the same for the next values; noted with them: bead-based flow cytometry, RGS4-AF488 Galphao binding; measured here: Ki calculated from EC50.
Broadly, the Ki is the equilibrium dissociation constant of an inhibitor or competing ligand from its target. Turning to `CCN(CC)S(=O)(=O)c1cccc(C(=O)N/N=C/c2ccc(O)c(O)c2O)c1`, the inhibition constant (Ki) was 540 nM. The same measure, in the same setting: for `O=C1C(Cl)=C(N2CCCCC2)C(=O)C(Cl)=C1c1cnc(N2CCCCC2)s1` the value was 230 nM; for `CCN(CC)S(=O)(=O)c1cccc(-c2n[nH]c(=S)n2/N=C/c2ccc(C(=O)OC)cc2)c1`, 8200 nM. Same read-out and setting: in the case of `O=c1c2ccccc2sn1-c1ccc(S(=O)(=O)N2CCCC2)cc1` it was 270 nM; in that of `COc1ccc(C2=CC(=O)C=CC2=O)cc1`, 490 nM. Still for that read-out and setting: in the case of `CCC(=O)NC(c1ccc(C)cc1)c1cc([N+](=O)[O-])c2cccnc2c1O` (stereo not drawn) it was 5620 nM; in that of `O=C(NCCCN1CCOCC1)c1sc2cc([N+](=O)[O-])ccc2c1Cl`, 8570 nM; in that of `Cc1cccc(N2CCN(C(=O)COc3nsc4nc(C)cc(C)c34)CC2C)c1` (stereo not drawn), 5830 nM.

Turning to `O=C(Cc1csc(N2CCOCC2)n1)N/N=C/c1ccc(O)c(O)c1O`, the Ki was 940 nM. The same measure, in the same setting: for `Cc1[nH]n(-c2ccccc2)c(=S)c1C=Nc1cccc([N+](=O)[O-])c1` the value was 9370 nM. On the same count and under the same terms, in the case of `CCN=c1scc(C)n1/N=C/c1ccc(O)c(O)c1O` it was 3000 nM; in that of `O=C(COc1ccccc1C(=O)N/N=C/c1ccc(O)c(O)c1)N/N=C/c1ccc(O)c(O)c1`, 140 nM; in that of `CN1CCN(C2=C(Cl)C(=O)C(c3cnc(N4CCCCC4)s3)=C(Cl)C2=O)CC1`, 290 nM. On the same count and under the same terms, in the case of `Cc1cc(Cl)ccc1N=c1ssnc1Cl` it was 260 nM; in that of `NS(=O)(=O)c1ccc(N/N=C/c2ccc(O)c(O)c2O)c([N+](=O)[O-])c1`, 1020 nM.

Take `CN=c1scc(C)n1/N=C/c1ccc(O)c(O)c1O`: the Ki is 1460 nM.

Turning to `CCOC(=O)c1sc(NC(=O)CSc2nnc(Cc3ccccc3)o2)c(C#N)c1C`, the Ki is 6680 nM. Same read-out and setting: for `O=c1c2ccccc2sn1-c1ccccc1` the value was 110 nM.
